# Source: PubChem (several laboratories)
# FAS TE block: FAS thioesterase domain inhibitors, primary screen, biochemical, fluorescence intensity, uHTS; Fatty acid synthase (Homo sapiens), P49327; recombinant FAS-TE, OMFH fluorogenic substrate, fluorescence endpoint; inhibition, % at 15 µM; 360,000 compounds, 0.67% hits; AID 602261, 2012;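 active = compounds whose normalised, plate-corrected inhibition of enzyme fluorescence in the single-dose primary screen is 50% or more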;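 note: 0% = DMSO with enzyme and 100% = substrate without enzyme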
# SENP1 FRET inh: human SENP1 catalytic domain inhibitors, primary screen, biochemical, FRET, uHTS; Sentrin-specific protease 1 (Homo sapiens), Q9P0U3; recombinant SENP1 catalytic domain, CyPet-SUMO1-YPet FRET cleavage; 360,000 compounds, 0.21% hits; inhibition, % at 10 µM;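 active = inhibition at least 30% at 10 µM, raw YFP signal under a set limit, fluorescence ratio 0.5 to 1.5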;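 note: 0% = enzyme with DMSO and 100% = no enzyme wells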
# Target sequence (Q9P0U3 419-644 limits assumed): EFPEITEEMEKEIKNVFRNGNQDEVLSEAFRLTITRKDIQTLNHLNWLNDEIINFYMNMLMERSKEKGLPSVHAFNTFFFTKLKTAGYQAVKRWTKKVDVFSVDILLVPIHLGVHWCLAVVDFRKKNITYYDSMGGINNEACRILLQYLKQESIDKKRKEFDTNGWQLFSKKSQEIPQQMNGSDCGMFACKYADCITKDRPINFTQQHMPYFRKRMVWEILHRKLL
#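 Assay system: hSENP1 catalytic domain, recombinant. Amount: SENP1 enzyme, 20 pM final. Schedule: 50 min reaction, RT, dark. Technique: FRET, CFP and YFP emission. Control set: no-enzyme wells low, DMSO-plus-enzyme wells high control.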
# NR3A LBD binder: binders of NR3A ligand-binding domain, primary screen, biophysical, differential scanning fluorimetry, uHTS | Glutamate receptor ionotropic, NMDA 3A (GRIN3A) ligand-binding domain | NR3A LBD differential scanning fluorimetry, Tm shift; 0% = protein alone, 100% = glycine-bound protein | Tm shift relative to glycine control, % at 25 µM | 340,000 compounds, 2.5% hits | AID 1259313, 2017;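 active = melting temperature shift of at least 10% of the positive control shift, at one fixed dose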
# Arr AP2 block: inhibitors of beta-arrestin/AP2 binding, primary screen, biochemical, GPCR trafficking, flow cytometry; FITC-arrestin peptide / GST-AP2 beads; AP2 beta2 appendage carries R879A mutation; inhibition, % at 10 µM; 340,000 compounds, 0.31% hits; AID 504490, 2011;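 active = inhibition above a set limit, near 3 SD of compounds lacking own fluorescence, cut at about 54% in these data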;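 note: plate controls were DMSO wells for no effect and 5 µM unlabelled arrestin peptide for full effect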
#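 Test system: GST-tagged AP2 beta2-adaptin appendage (R879A) on 4 µm glutathione beads; also added: fluorescein-tagged arrestin peptide at 50 nM final; timing: 12 min plus 1 h, RT; signal: flow cytometry, FL1 (488/535 nm); read-out: percent drop in bead-associated FITC signal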
# Cardio protect: cardioprotection against H2O2-induced cell death, primary screen, uHTS, H9c2 cells, ATPLite luminescence; H9c2 cardiomyocytes, H2O2 injury protection, 2 h; protection from H2O2 cell death, % at 20 µM; 360,000 compounds, 0.63% hits; AID 588492, 2011;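 active = compounds giving at least 50% protection of heart cells from peroxide-induced death in the single-dose screen, raw or plate-pattern-corrected value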;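 note: 0% = DMSO wells with peroxide and 100% = DMSO wells without peroxide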
# iPSC survival up: enhancers of single-cell hiPSC survival, primary screen, ATPlite luminescence. survival enhancement, % at 20 µM. 100% = ROCK inhibitor wells, 0% = DMSO. AID 602274, 2012. 360,000 compounds, 0.044% hits; in the data active = survival enhancement above about 18%;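 note: cells exposed to compounds for 16 hours before the ATP read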
# Starred values were filed as active, the others as inactive; · = no result shown. Hits are enriched below; roughly 4% of the tested compounds scored in any of these assays.
SMILES,FAS TE block,SENP1 FRET inh,NR3A LBD binder,Arr AP2 block,Cardio protect,iPSC survival up
CC(C)C(=O)Nc1ccc(C(=O)N/N=C/c2cc(Br)cc(Br)c2O)cc1,16.6,-21.0,31.3*,14.0,15.6,-0.6
O=C(C[C@@H]1C[C@H]2c3cc(NC(=O)C4CCC4)ccc3O[C@H]2[C@@H](CO)O1)NCc1ccc(-c2ccccc2)cc1,-3.2,-1.5,·,·,-8.6,2.7
CCC1(C)Cc2c(sc3nc(NN)n(C)c(=O)c23)CO1 (configuration not stated),-0.3,-3.4,0.6,4.5,51.3*,2.0
O=S(=O)(Nc1cccc(-c2ccc(N3CCCCCC3)nn2)c1)c1ccc(C(F)(F)F)cc1,39.4,-3.9,4.8,22.8,-5.8,-0.4
Cc1ccc(C)c(C(=O)NCCN(C)C)c1,-5.9,2.1,0.1,-7.9,-0.1,1.3
S=C(NCc1cccs1)Nc1cc(Cl)cc(Cl)c1,33.8,-0.1,12.1*,-22.0,-11.4,-0.6
Cc1ccc(N=Nc2c(O)ccc3n[nH]nc23)cc1,-1.8,10.7,13.3*,-0.3,-19.0,-0.1
Cc1ccc(C)c(OCC(=O)N(C)CC(=O)Nc2ccc(Cl)c(C(F)(F)F)c2)c1,28.5,1.5,12.3*,-2.0,-4.2,-0.1
Cc1coc2c(C)c3oc(=O)c(CCC(=O)N[C@H](C(=O)O)C(C)C)c(C)c3cc12,-6.2,-8.6,·,·,0.8,3.6
CC(=O)NC(C)(c1ccccc1)c1nc(-c2ccc(F)c(Cl)c2)cs1 (configuration not stated),15.9,2.5,·,·,-3.7,-1.2
Cc1ccc(-n2ncc3c(=O)n(-c4cccc(C)c4)c(=O)[nH]c32)cc1,-8.4,1.0,·,·,-1.8,-3.7
COc1ccc(C(=O)Nc2ccc3ccccc3c2)cc1,3.4,2.4,21.1*,13.6,-19.1,-0.9
CCc1ccc(NC(=O)c2nc(S(=O)(=O)Cc3ccccc3)ncc2Cl)cc1,49.4,-0.6,·,4.2,-16.4,0.0
CCc1cccc(OCC(=O)Nc2ccccc2N2CCCC2)c1,21.0,-3.1,4.8,4.7,-9.6,-0.2
Cn1c(=O)[nH]c(=O)c2c1nc(Br)n2CC(O)COc1ccc(Cl)cc1 (configuration not stated),-1.3,0.9,0.5,3.1,92.2*,-1.2
O=C(NCc1ccncc1)c1ccc(Cl)c(S(=O)(=O)N2CCOCC2)c1,-2.3,2.4,321.5*,-8.2,2.0,1.5
N#Cc1ccc(/C=C/C(=O)c2ccccc2)cc1,-2.0,0.8,12.1*,1.7,-14.4,-0.7
O=C(Nc1ccc(-c2csc(Nc3ccccc3)n2)cc1)c1ccccc1,0.2,-0.3,17.3*,1.7,-15.6,1.9
COc1ccc(NC(=O)C2(C)Cc3c(-c4cccc(NC(C)=O)c4)ccnc3O2)cn1 (configuration not stated),-6.3,-4.3,·,·,28.8,2.6
O=C1NC(=S)S/C1=C\c1cc(Cl)cc(Cl)c1O,-2.6,91.7,16.6*,-2.9,3.3,-1.9
O=C1[C@@H](c2ccccc2)CC[C@@H]2C=CC[C@H]3CCN1[C@@H]32,-10.9,-0.1,·,·,·,0.3
CC1(C)N=C(N)N=C(N)N1c1ccc(CCCCc2ccccc2)cc1,-7.8,1.7,·,·,-18.4,-1.8
C=CCn1cc(C(=O)NCCOC)c(=O)c2cc(S(=O)(=O)N3CCCCCC3)ccc21,-2.4,-2.3,3.4,-18.6,0.7,1.1
O=C(CN1CCCCC1)Nc1ccc(S(=O)(=O)N2CCCCCC2)cc1,0.8,2.1,11.2*,24.4,-3.2,-1.9
Cc1cccc2cc3c(N)c(C(=O)N4CCOCC4)sc3nc12,-3.1,41.6*,-14.1,2.1,9.2,-1.0
SMILES,FAS TE block,SENP1 FRET inh,NR3A LBD binder,Arr AP2 block,Cardio protect,iPSC survival up
CC(=O)NC(c1ccc(F)c(F)c1)c1nc(-c2cccc(C(=O)O)c2)cs1 (configuration not stated),1.0,0.6,·,·,-1.5,1.6
O=C(NNC(=O)c1cc(-c2ccc(Cl)c(Cl)c2)nc2ccccc12)Nc1ccccc1,33.4,4.6,28.7*,3.0,17.8,-1.3
O=C(N/N=C/c1cn(-c2cccs2)nc1-c1ccccc1)c1ccccc1O,13.6,-5.6,25.7*,7.4,-16.3,-1.3
CCCCn1nc(C(=O)NC2CCCCC2)c2ccccc2c1=O,0.3,2.0,·,·,0.2,5.9
O=C(CC(=O)Nc1ccccc1C(F)(F)F)Nc1ccccc1C(F)(F)F,-4.2,1.3,0.9,2.5,-1.6,1.5
CC(=O)Nc1ccc(S(=O)(=O)NCCOc2ccc(Cl)cc2C)cc1,0.4,2.0,-3.7,2.2,-15.2,-0.6
CC(=O)Nc1ccc(NC(=O)CSc2nnc(CC(C)O)n2-c2ccccc2)cc1 (configuration not stated),-9.2,-1.2,0.7,32.1,0.4,-0.2
O=S1(=O)N=C(Nc2ccc(O)cc2)c2ccccc21,-9.1,1.1,19.1*,16.3,1.3,-1.1
CN(CC(=O)NCCN1CCOCC1)S(=O)(=O)c1ccc(Cl)cc1,-6.1,2.2,4.4,-2.4,-1.7,6.5
Nc1c(Cl)ncnc1N/N=C/c1ccc(O)cc1,-7.1,1.4,13.7*,14.0,-3.5,-0.4
CNC(=S)N/N=C/c1cc(Br)cc(Br)c1O,27.6,-22.6,-2.7,10.9,43.7,-0.6
O=c1/c(=C\c2ccc(O)cc2)sc2n1C(c1ccccc1)C(c1ccccc1)=NN=2 (configuration not stated),3.9,-27.5,14.6*,2.7,12.6,-0.9
c1ccc(Cn2ncc3c(N4CCN(c5ccccc5)CC4)ncnc32)cc1,12.3,0.9,·,·,-5.0,2.8
